Among the data in ChEMBL document CHEMBL1123841, “3-Carbonylacrylic derivatives as potential antimicrobial agents. Correlations between activity and reactivity toward cysteine” (J Med Chem, 1987) are logP and MIC values, retold here.

Data set [1] can be described thus: Partition coefficient (logP). In kind it is physicochemical. The conditions noted are these: octanol/water. In outline: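 Octanol/water partition coefficient: some values measured experimentally by a standard literature procedure, with P = C_oct/C_H2O(1−α) correcting for ionization (α); the remaining values calculated by the method of Leo et al.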
For the next data set, the system named is Staphylococcus aureus. Kind of data set: Antimicrobial activity against Staphylococcus aureus(ATCC 6538) was determined. In kind it is functional. The method, boiled down: (§1)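 MIC determined by serial dilution in liquid medium; values expressed as micromoles/milliliter.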
For a further data set, the system named is Streptococcus pyogenes. Kind of data set: Antimicrobial activity against Streptococcus pyogenes A(IVM P 134) was determined. Type of data set: functional. In outline:
as §1

In another data set the test system is Microsporum canis. The data set is described as follows: Antimicrobial activity against Microsporum canis(ATCC 11621) was determined. Type of data set: functional. In outline:
as §1

Converted amounts (≈) assume the structure as drawn.

Broadly, the logP is a log measure of how a compound divides between an organic and an aqueous phase. Low values mean lower lipophilicity, high ones higher lipophilicity. By MIC is commonly meant the lowest concentration found to suppress growth. A lower MIC goes with a more susceptible organism.

In data set [1], `O=C(O)/C=C/C(=O)c1ccccc1` displayed a logP of 1.94. Further, the minimum inhibitory concentration (MIC) with Staphylococcus aureus was determined as 1260 µM (≈ 222 µg/mL); with Streptococcus pyogenes it was 30 µM (≈ 5.29 µg/mL); against Microsporum canis it was 1000 µM (≈ 176 µg/mL).

For the compound `C/C(=C\C(=O)O)C(=O)c1ccccc1`, the logP in data set [1] was 2.44. Also, the values for the MIC with Staphylococcus aureus and in the data set on Streptococcus pyogenes were 18000 µM (≈ 3420 µg/mL) and 2000 µM (≈ 380 µg/mL), respectively.

Turning to `C/C(=C/C(=O)O)C(=O)c1ccc(C)cc1`, in data set [1], the logP turned out to be 2.19. For the same compound, the values for the MIC in the data set with Staphylococcus aureus, in the data set with Streptococcus pyogenes and in the data set on Microsporum canis were more than 15000 µM, 2000 µM (≈ 408 µg/mL) and 3200 µM (≈ 654 µg/mL), respectively.

Compound `COC(=O)/C=C/C(=O)c1ccccc1` displayed a logP in data set [1] of 2.24. The MIC in the data set on Staphylococcus aureus was 40 µM (≈ 7.61 µg/mL); against Streptococcus pyogenes, 10 µM (≈ 1.9 µg/mL); with Microsporum canis it was 2.6 µM (≈ 0.495 µg/mL).

The compound `COC(=O)/C=C/C(=O)c1cccnc1` yielded a logP in data set [1] of 0.56. Also, the MIC stood at 160 µM (≈ 30.6 µg/mL) in the data set on Staphylococcus aureus, 42 µM (≈ 8.03 µg/mL) in the data set with Streptococcus pyogenes and 5 µM (≈ 0.956 µg/mL) against Microsporum canis.

In data set [1], `CCCCC(=O)/C(C)=C(/C)C(=O)O` registered a logP of 0.9. The compound further yielded an MIC against Streptococcus pyogenes of 3800 µM (≈ 700 µg/mL).

`C/C(=C/C(=O)c1ccc(C)cc1)C(=O)O` had a logP in data set [1] of 2.19. The figures for the MIC with Staphylococcus aureus, in the data set on Streptococcus pyogenes and with Microsporum canis were 15000 µM (≈ 3060 µg/mL), 2000 µM (≈ 408 µg/mL) and 3200 µM (≈ 654 µg/mL), respectively.

For the compound `O=C(O)/C=C/C(=O)c1ccc(-c2ccccc2)cc1`, the logP in data set [1] came out at 3.9. Further, the MIC against Staphylococcus aureus was determined as 80 µM (≈ 20.2 µg/mL); against Streptococcus pyogenes it was 6 µM (≈ 1.51 µg/mL).

In the case of `COC(=O)/C=C/C(=O)c1ccc(C)cc1`, in data set [1], the logP is 2.74. Moreover, the results for the MIC against Staphylococcus aureus, in the data set with Streptococcus pyogenes and against Microsporum canis were 50 µM (≈ 10.2 µg/mL), 24 µM (≈ 4.9 µg/mL) and 50 µM (≈ 10.2 µg/mL), respectively.

Turning to `Cc1ccc(C(=O)/C=C/C(=O)O)cc1`, the logP in data set [1] was 2.44. The values for the MIC in the data set with Staphylococcus aureus, with Streptococcus pyogenes and against Microsporum canis were 1000 µM (≈ 190 µg/mL), 13 µM (≈ 2.47 µg/mL) and 1000 µM (≈ 190 µg/mL), respectively.

The compound `C/C(=C/C(=O)O)C(=O)c1ccccc1` showed a logP in data set [1] of 1.69. Besides, the MIC in the data set on Staphylococcus aureus was more than 16000 µM; in the data set on Streptococcus pyogenes, 2200 µM (≈ 418 µg/mL); against Microsporum canis, 16000 µM (≈ 3040 µg/mL).

In the case of `COC(=O)/C=C\C(=O)c1ccccc1`, the logP in data set [1] was found to be 1.49. For the same compound, the figures for the MIC against Staphylococcus aureus, with Streptococcus pyogenes and in the data set with Microsporum canis were 40 µM (≈ 7.61 µg/mL), 3 µM (≈ 0.571 µg/mL) and less than 2 µM, respectively.

As for `CCCCCCCC(=O)/C(C)=C(/C)C(=O)O`, the logP in data set [1] came to 2.4. In addition, the MIC in the data set on Streptococcus pyogenes turned out to be 320 µM (≈ 72.4 µg/mL).

As for `CCCCCCCCCCCC(=O)/C(C)=C(/C)C(=O)O`, in data set [1], the logP turned out to be 4.4. Besides, it took 10 µM (≈ 2.82 µg/mL) to inhibit growth in the data set with Streptococcus pyogenes (MIC).

In data set [1], `C/C(=C\C(=O)c1ccc(C)cc1)C(=O)O` displayed a logP of 2.94. Besides, the MIC against Staphylococcus aureus came to 16000 µM (≈ 3270 µg/mL); against Streptococcus pyogenes, 2000 µM (≈ 408 µg/mL); with Microsporum canis, 1200 µM (≈ 245 µg/mL).

With `O=C(O)/C=C/C(=O)c1cccnc1`, in data set [1], the logP is 0.26. Also, the MIC in the data set with Staphylococcus aureus turned out to be 1000 µM (≈ 177 µg/mL); against Streptococcus pyogenes, 50 µM (≈ 8.86 µg/mL).

In the case of `C/C(=C\C(=O)O)C(=O)c1ccc(C)cc1`, the logP in data set [1] stood at 2.94. Also, the MIC in the data set on Staphylococcus aureus was 15000 µM (≈ 3060 µg/mL); with Microsporum canis it was 3200 µM (≈ 654 µg/mL).
